The values below come from ChEMBL document CHEMBL1122035, “Preparation and evaluation of 2-substituted anthraquinones based on the anthracyclines” (1982).

Assay [1] deals with Nucleic Acid. Nature of the assay: DNA binding property and activity expressed as K. The class given is nucleic-acid assay. A digest of the protocol:
(§1)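 Absorbance read at the unbound-drug λmax after 5-min equilibration, against a buffer blank. K and n were obtained by nonlinear regression of absorbance against cumulative DNA volume, using a one- or two-site model.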

Assay [2] concerns Nucleic Acid. Nature of the assay: DNA binding property and activity expressed as Kn. The class given is nucleic-acid assay. A digest of the protocol: as §1
Assay [3] deals with Mus musculus. As to the kind of experiment: In vivo antitumor activity against P-388 leukemia in mice at the dose of 200 mg/kg. The class given is functional. A digest of the protocol:
(§2)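 P-388 leukemia in mice; compounds given as hydrochloride salts. Screening was done by the NCI Drug Research and Development Program. Result expressed as T/C (%).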

For assay [4], the system named is Mus musculus. As to the kind of experiment: In vivo antitumor activity against P-388 leukemia in mice at the dose of 100 mg/kg. The class given is functional. A digest of the protocol:
as §2

Assay [5] relates to Mus musculus. Nature of the assay: In vivo antitumor activity against P-388 leukemia in mice at the dose of 5 mg/kg. The class given is functional. A digest of the protocol: as §2
The test system of assay [6] is Mus musculus. As to the kind of experiment: In vivo antitumor activity against P-388 leukemia in mice at the dose of 50 mg/kg. The class given is functional. A digest of the protocol: as §2
Assay [7] concerns Mus musculus. As to the kind of experiment: In vivo antitumor activity against P-388 leukemia in mice at the dose of 40 mg/kg. The class given is functional. An outline of the steps:
as §2

SMILES strings stand for the structures.

For `CN(C)CCCNC(=O)c1ccc2c(c1)C(=O)c1ccccc1C2=O.Cl`, the K in assay [1] worked out at 59000 M⁻¹. In addition, in assay [2], the Kn came out at 11000 M⁻¹. This compound also showed a T/C in assay [3] of 115%.

As for `CN(C)CCNC(=O)Cc1cc(O)c2c(c1O)C(=O)c1ccccc1C2=O.Cl`, the K in assay [1] turned out to be 289000 M⁻¹. In addition, the Kn in assay [2] was found to be 75000 M⁻¹. The T/C in assay [4] was 118%.

In turn, `CCN(CC)CCCC(C)NC(=O)c1ccc2c(c1O)C(=O)c1ccccc1C2=O.Cl` (stereo not given) displayed a K in assay [1] of 78000 M⁻¹. Also, in assay [2], the Kn was found to be 10100 M⁻¹. In addition, in assay [5], the T/C came to 106%.

In the case of `CCN(CC)CCCNC(=O)Cc1cc(O)c2c(c1O)C(=O)c1ccccc1C2=O.Cl`, the K in assay [1] was 127000 M⁻¹. In assay [2], the Kn was determined as 29000 M⁻¹. For the same compound, the T/C in assay [6] was 108%.

Turning to `CCN(CC)CCCC(C)NC(=O)c1ccc2c(c1)C(=O)c1ccccc1C2=O.Cl` (stereo not given), in assay [3], the T/C was 127%.

In assay [1], `CN(C)CCCNC(=O)Cc1cc(O)c2c(c1O)C(=O)c1ccccc1C2=O.Cl` yielded a K of 259000 M⁻¹. This compound displayed a Kn in assay [2] of 65000 M⁻¹. The T/C in assay [6] is on record as 106%.

`CCN(CC)CCCNC(=O)c1ccc2c(c1O)C(=O)c1ccccc1C2=O` returned a K in assay [1] of 92000 M⁻¹. In assay [2], this compound yielded a Kn of 12900 M⁻¹.

The compound `CCN(CC)CCNC(=O)Cc1cc(O)c2c(c1O)C(=O)c1ccccc1C2=O.Cl` displayed a K in assay [1] of 529000 M⁻¹. Besides, the Kn in assay [2] was determined as 100000 M⁻¹. The T/C in assay [4] was 106%.

Regarding `CCN(CC)CCNC(=O)c1ccc2c(c1O)C(=O)c1ccccc1C2=O`, in assay [1], the K worked out at 46000 M⁻¹. Further, the Kn in assay [2] is 9100 M⁻¹.

In assay [1], `CCN(CC)CCCC(C)NC(=O)Cc1cc(O)c2c(c1O)C(=O)c1ccccc1C2=O.Cl` (stereo not given) came in with a K of 308000 M⁻¹. This compound gave a Kn in assay [2] of 49000 M⁻¹. This compound gave a T/C in assay [7] of 125%.

Regarding `CN(C)CCCNC(=O)c1ccc2c(c1O)C(=O)c1ccccc1C2=O.Cl`, the K in assay [1] was determined as 78000 M⁻¹. The Kn in assay [2] is 9400 M⁻¹. Also, the T/C in assay [6] was 118%.

In assay [3], `CCN(CC)CCNC(=O)c1ccc2c(c1)C(=O)c1ccccc1C2=O.Cl` yielded a T/C of 119%.

Broadly, the T/C is the result in the treated group divided by that in the control group, in per cent.
